Source: ChEMBL document CHEMBL4513216, “Probing the Open Global Health Chemical Diversity Library for Multistage-Active Starting Points for Next-Generation Antimalarials” (ACS Infect Dis, 2020)

Experiment: Toxicity liver stage against HepG2, at 10uM
Format: cell-based
Parameters: test concentration 10 uM, cell line HepG2-A16-CD81EGFP
Conditions: human, HepG2-A16-CD81EGFP cells; read-out: INHIBITION
Procedure, shortened: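 Uninfected HepG2-A16-CD81EGFP cells, 3 × 10^3 per well, 1536-well, plated on prespotted compound at 10 μM final, parasite-free screening media added to match infected plates; puromycin 10 μM positive, DMSO 0.5% negative; run in parallel with 48 h PbLuc assay at 37 °C, 5% CO2; viability by CellTiter-Glo luminescence, normalized to controls.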

SMILES | cytotoxicity at 10 µM [%]
CC(=O)N(Cc1ncc(C)o1)C1CCN(Cc2nnc(C3CC3)o2)C1 (stereo not given) | 5.08
Cc1ncccc1NC(=O)[C@@H]1C[C@@H]2CCN(Cc3cccs3)C[C@H]2O1 | -72.9
CCN1CCN(CC(=O)N2CCOC(Cc3ccc(OC)cc3)C2)CC1 (stereo not given) | -2.77
Cc1ccc2c(n1)N(CCN(C)C)CCN(C(=O)c1cccs1)C2 | -69.8
Cc1noc(C(C)N2CCN(CCC(=O)N3CCCCC3)CC2)n1 (stereo not given) | -9.24
COc1ncc(-c2nccn2C(C)CCn2cccn2)cn1 (stereo not given) | 0.728
CS(=O)(=O)c1ccc(Cl)c(NC(=O)NCCC2=CCCCC2)c1 | 0.0793
O=C(c1cscn1)N1CCC2(COc3ncccc3S(=O)(=O)N2)C1 (stereo not given) | 7.22
Cc1nnc(C2CCN(C(=O)c3cnc4ccccc4n3)CC2)s1 | 7.1
Cc1nccc([C@H]2C[C@@H]3CCN(S(C)(=O)=O)C[C@H]3O2)n1 | -0.522
CCCS(=O)(=O)NCc1ncc(C)c(OC)c1C | -12.9
Cc1noc(C)c1C(=O)N1CCC(c2cc3cnccc3[nH]2)CC1 | 7.07
COc1ccc(C2CCCN2c2ccnc(C)c2Cl)c(OC)c1 (stereo not given) | 28.4
COc1ccc(CN2C[C@@H]3COC[C@@H](CC(=O)N4CCCC4)[C@@H]3C2)cc1 | -18.8
Cc1n[nH]c(C)c1C1COCCN1C(=O)Cc1cccc(F)c1 (stereo not given) | -10.7
CCOC(=O)N1CC(C)=C(C)CN1C(=O)Nc1ccc(Cl)c(Cl)c1 | -0.113
O=C(c1ncoc1C1CCCO1)N1CC2(CCCC2)c2ccccc21 (stereo not given) | 3.13
Cc1nn(C)c(C)c1C(C)NCc1ccsc1 (stereo not given) | 5.42
c1ccc(Cc2nnc(CN3CCCC(Cn4cncn4)C3)o2)cc1 (stereo not given) | -4.51
CC(NC(=O)NC1CCN(Cc2ccncc2)CC1)c1cccc(F)c1 (stereo not given) | -12.5
Cc1noc(C)c1-c1cncc(C2CCCN2Cc2ccncc2)n1 (stereo not given) | -7.98
COc1ccc(CNc2cc3[nH]c(O)nc3cc2C)cc1 | 18.1

SMILES | cytotoxicity at 10 µM [%]
Cc1nonc1C1CCCN1C(=O)c1cc2n(n1)CCCN(C(C)C)C2 (stereo not given) | -10
Cc1cc(-c2cccnc2)nc(C2CCCN2S(C)(=O)=O)n1 (stereo not given) | 4.36
Cc1nn(C)c(C)c1C1CCCN1Cc1nc2ccccc2n1C (stereo not given) | -14.4
CC(NC(=O)NCCn1ccnc1)c1ccc2c(c1)OCCCO2 (stereo not given) | -7.27
COc1ccccc1NC(=O)N(CCO)Cc1ccsc1 | -1.05
Cc1nccn1-c1cc(CNC(=O)C2CCCO2)ccn1 (stereo not given) | -7.81
Cc1cnn(CC2CCCN2C(=O)c2ccc3[nH]nnc3c2)c1 (stereo not given) | 1.03
CCOc1ccc(C(=O)N2CCCC(c3nccn3C)C2)cc1OCC (stereo not given) | -6.77
Cc1cc(N2CCCC(c3[nH]ncc3Cc3ccccc3)C2)nc(N)n1 (stereo not given) | 57.1
Cc1cccc(C(=O)N2CCCN(CCCSCC#N)CC2)c1 | -150
O=C(c1ccc2c(c1)CCC2)N1CCN(c2ccc(Cl)cn2)CC1 | -2.27
Cc1nc2c(c(=O)[nH]1)CN(Cc1ccc3c(c1)CCCN3C)CC2 | -3.55
CC(C)C1CN(C(=O)c2cn3cc(Cl)cnc3n2)CCCN1CC1CC1 (stereo not given) | 3.46
COc1ccc(C(=O)NS(=O)(=O)c2cccc(C#N)c2)cc1 | -2.97
CC(C)c1noc(CNC2CCCN(Cc3noc(C4CC4)n3)C2)n1 (stereo not given) | -3.19
Cc1cnn(CCNCC(=O)N2CCN(c3ccccc3)CC2)c1 | -6.74
COc1cccc(-c2cc(NCC(=O)O)nc3[nH]ccc23)n1 | 8.09
CN(C)C(=O)N1CCN(c2ccc3ccc(C(=O)NC4CC4)cn23)CC1 | 6.53
Cc1nc(C(=O)N2CCCC2c2noc(C)n2)c[nH]1 (stereo not given) | -4.95
COc1cc2c(cc1CNC(=O)Cc1cc(C)on1)OC(C)C2 (stereo not given) | 5.38
COc1ccc(Cn2cc(C(=O)N(C)Cc3cnccn3)nn2)cc1 | 9.81
CC(C)n1nc2c(cc1=O)CN(CC1CCCCO1)CC2 (stereo not given) | 14.5

SMILES | cytotoxicity at 10 µM [%]
CCc1cc(CN(C)C(=O)c2nnc(CN(C)C)o2)on1 | 1.77
CSc1ccc(C(C(=O)O)N2CCOCC2)cc1 (stereo not given) | 0.324
CSC(C)(C)CNC(=O)NCc1cccc(-n2ccnc2)c1 | 32.9
Cc1cccc(CNC(=O)CC2CCN(Cc3ccccn3)CC2)n1 | 10.1
CCCc1nc(CNc2ccc(F)c(F)c2)no1 | 8.93
CC(C)N(C(=O)CN(C)C1CCc2ccccc21)C(C)C (stereo not given) | -9.3
CCS(=O)(=O)N1CCC[C@]2(C(=O)N(C)C)CN(c3ccccn3)C[C@@H]2C1 | -8.93
CN(CCc1ccccn1)C(=O)Nc1cccnc1N1CCCC1 | -27.2
COCCN1CCn2cc(CNC(=O)C3CCC3)nc2C1 | 3.68
COc1ccccc1CNC(=O)COc1ccc2c(c1)OCC2O (stereo not given) | -3.75
Cc1ccc(N2CCCC3(CCCC(=O)N3)C2)nn1 (stereo not given) | -1.52
COCc1nc(N2CC[C@H](N(C)C)C2)c2cnn(C)c2n1 | -6.67
CN(Cc1cccc(F)c1)C(=O)CN1CCCCC1Cn1cncn1 (stereo not given) | -8.25
CNC(=O)[C@@H](c1ccccc1)N1CCC[C@H]1C(=O)NCc1cccnc1 | 2.38
Cc1ccc(N2CCCC3(CCN(C(=O)CC(F)(F)F)C3)C2)nn1 (stereo not given) | -108
CN1C[C@@H]2CN(C(=O)NCc3ccccc3)CCC[C@]2(C(=O)O)C1 | 9.55
CN(C)c1ncc(CN2CCC(O)(c3ccccc3F)CC2)cn1 | 2.4
Cc1nnsc1CN(C)C(=O)c1ccc(CSc2nnc[nH]2)o1 | -3.33
CC(CCN1CCCC1=O)NCc1cnc(C2CCC2)s1 (stereo not given) | -0.743
CC(C)N(C)C(=O)C1=NOC2(CCN(C(=O)NCc3cccnc3)C2)C1 (stereo not given) | -3.75
CN(C)CCN1CCN(C(=O)c2ccn(C)c(=O)c2)CC1 | -4.14
CN(Cc1ccco1)C(=O)NC1CCCN(c2ncccn2)C1 (stereo not given) | -13.6

SMILES | cytotoxicity at 10 µM [%]
CCc1nc(CCNC(=O)NC2CCN(C(C)C)C2)sc1C (stereo not given) | -7.63
Cc1cc(C[S+]([O-])CC(=O)NCc2ccccc2)no1 (stereo not given) | -2.13
CO[C@H]1CCN(C(=O)c2ccc3oc(C)cc3c2)C[C@@]12CCCO2 | 25.9
CC(O)CNC(=O)CCc1nc2ncccc2[nH]1 (stereo not given) | -3.5
CN(Cc1ccc(Br)o1)C(=O)Nc1cccnc1 | -7.91
CCC(C)NC(=O)CS(=O)(=O)Cc1cc(C)ccc1C (stereo not given) | -3.06
CN(C)c1ccc(CCNC(=O)NCc2ccc(N(C)C)nc2)cc1 | -11.2
N#CCCNC(=O)CN1CCC(c2cc3ccccc3[nH]2)CC1 | 0.91
COCCN1CCO[C@H]2CCN(C(=O)c3cccs3)CC[C@@H]21 | -0.234
c1csc(CN2CCC3(CCCN(c4nncs4)C3)C2)n1 (stereo not given) | -144
Cc1nc(C(C)(C)NC(=O)Nc2ccc(C#N)cc2)no1 | 13
COc1cc2cc(C(=O)NCCC(=O)O)n(C)c2c(OC)c1OC | 4.76
C[C@@H]1CN(c2nc(N)nc3c2CCC3)C[C@]1(C)O | 4.6
Cc1cnc(-c2nc(O)c3c(n2)CN(C(=O)C2CCCC2)CC3)cn1 | -1.39
Cc1ccnc(C2CN(Cc3ccc(-c4ccccc4C(=O)O)o3)C2)n1 | 2.51
O=S1(=O)C[C@@H]2[C@H](C1)N(Cc1ccoc1)CCN2Cc1ccncc1 | -0.452
Cc1nc(CN2CCn3cc(CNC(=O)C4CCC4)nc3C2)cs1 | -6.52
CC(=O)c1ccc(N2CCN(C(=O)c3cnn4c3OCCC4)CC2)cc1 | 8.44
O=C(Nc1nnc(C2CC2)s1)NC1CCN(Cc2ccccc2)C1 (stereo not given) | -10.7
CC(=O)N1Cc2ccccc2C[C@H]1C(=O)N(C)Cc1ccccn1 | 6.17
CCS(=O)(=O)N1CCC(Nc2c(Cl)cccc2C#N)CC1 | -0.85
CCOCCCNC(=O)CN(c1ccc(F)c(F)c1)S(C)(=O)=O | 9.96

SMILES | cytotoxicity at 10 µM [%]
O=C(NCCn1cccc1)C1CCCOC1 (stereo not given) | 3.03
Cc1cccc(C2(C(=O)NC(C)Cn3ccnc3)CC2)c1 (stereo not given) | 0.742
CC(=O)N1CCC2(CCCN(Cc3ccc(Cl)c(C(F)(F)F)c3)C2)C1 (stereo not given) | 3.22
Cc1noc(C2CCN(C(=O)CCc3nccs3)CC2)n1 | -5.43
COc1cc(F)ccc1-c1cnc(N)cn1 | -11.4
CC(C)c1nc(/C=C/c2cnn(-c3ccc(Cl)cc3)c2)ncc1C(=O)O | -6.21
CC(=O)N1Cc2nccn2CC(CNC(=O)c2cccnc2)C1 (stereo not given) | -146
Cc1nc(NC(=O)CN2CCOC(Cn3cccn3)C2)sc1C (stereo not given) | -8.27
COc1ccc(OC)c(C2CCN(C3CCOCC3)C2)c1 (stereo not given) | -6.28
Cc1ccc2c(c1)nc1n2[C@@H](CNC(=O)c2cccnc2)COC1 | 5.29
CN(Cc1cccnc1)c1nccc(N2CCN[C@H]3CS(=O)(=O)C[C@H]32)n1 | 5.82
CCc1c(C(=O)N2CCC(CC(N)=O)CC2)cnn1C(C)(C)C | 2.2
COCc1ncc(CN2CCC3(CCNC(=O)CC3)CC2)cn1 | -147
CN(C)C(=O)N1CCC(C2C(=O)Nc3ccccc32)CC1 (stereo not given) | 11.9
CC(C)(CNC(=O)C1(c2cccc(Br)c2)CCOCC1)C(=O)O | 2.9
COc1cc(N(C)CCCn2nc(C)cc2C)ncn1 | 1.6
O=C(CCc1ccccc1)N1C[C@@H]2CN(Cc3ccoc3)CCO[C@@H]2C1 | -77.8
CN(Cc1cnccn1)CC1CCOc2ccccc2C1 (stereo not given) | -3.75
CN(C)CCN1Cc2ncn(C)c2C(COCC(=O)N(C)C)C1 (stereo not given) | 7.83
CC(C)c1nnc2n1CCN(C(=O)c1ccc(OCC(N)=O)cc1)C2 | -4.84
CN(Cc1ccccc1F)C(=O)c1cc(Cl)c[nH]1 | -5.45
CNC(=O)C1(C)CCCN(c2cnccn2)C1 (stereo not given) | -25.3
